According to ChEMBL document CHEMBL1255409, “In vitro activity of ceftaroline against 623 diverse strains of anaerobic bacteria” (2010):
Converted amounts (≈) assume the structure as drawn.

Tests used:
Type in all cases: functional
[1] = tested on: Bacteroides fragilis; assay: Antimicrobial activity against Bacteroides fragilis under anaerobic conditions after 44 hrs by CLSI-M11-47 protocol based agar dilution method
In short: (§1)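 Reference agar dilution per CLSI M11-A7 with plates made on test day. Clinical isolates were stored at −70°C in 20% skim milk, subcultured twice, and 48-h cell paste was suspended in brucella broth to 0.5 McFarland. About 10^5 CFU/spot was applied with a Steers replicator. Plates were incubated 44 h at 37°C anaerobically. MIC was the lowest concentration giving complete inhibition or marked growth reduction versus the drug-free control.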

[2] = tested on: Bacteroides thetaiotaomicron; assay: Antimicrobial activity against Bacteroides thetaiotaomicron under anaerobic conditions after 44 hrs by CLSI-M11-47 protocol based agar dilution method; in short: as §1
[3] = tested on: Bacteroides caccae; assay: Antimicrobial activity against Bacteroides caccae under anaerobic conditions after 44 hrs by CLSI-M11-47 protocol based agar dilution method; in short: as §1
[4] = tested on: Parabacteroides merdae; assay: Antimicrobial activity against Bacteroides merdae under anaerobic conditions after 44 hrs by CLSI-M11-47 protocol based agar dilution method; in short: as §1
[5] = tested on: Phocaeicola vulgatus; assay: Antimicrobial activity against Bacteroides vulgatus under anaerobic conditions after 44 hrs by CLSI-M11-47 protocol based agar dilution method; in short: as §1
[6] = tested on: Prevotella melaninogenica; assay: Antimicrobial activity against Prevotella melaninogenica under anaerobic conditions after 44 hrs by CLSI-M11-47 protocol based agar dilution method
In short: (§2)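 Clinical isolates were stored at −70°C in 20% skim milk and identified phenotypically or by partial 16S rRNA sequencing. Each strain was subcultured twice from frozen stock. Cell paste from 48-h cultures was suspended in brucella broth to a 0.5 McFarland standard. About 10^5 CFU per spot were applied by Steers replicator to agar dilution plates prepared on the day of testing. Plates were incubated 44 h at 37°C in an anaerobic chamber. MIC was taken as the lowest concentration giving complete inhibition or marked reduction of growth versus the drug-free control.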

[7] = tested on: Prevotella nanceiensis; assay: Antimicrobial activity against Prevotella nanceiensis under anaerobic conditions after 44 hrs by CLSI-M11-47 protocol based agar dilution method; conditions: Hoylesella nanceiensis; in short: as §2
[8] = tested on: Fusobacterium varium; assay: Antimicrobial activity against Fusobacterium varium under anaerobic conditions after 44 hrs by CLSI-M11-47 protocol based agar dilution method; in short: as §2
[9] = tested on: Anaerococcus prevotii; assay: Antimicrobial activity against Anaerococcus prevotii under anaerobic conditions after 44 hrs by CLSI-M11-47 protocol based agar dilution method; in short: as §1
[10] = tested on: Peptoniphilus asaccharolyticus; assay: Antimicrobial activity against Peptoniphilus asaccharolyticus under anaerobic conditions after 44 hrs by CLSI-M11-47 protocol based agar dilution method; in short: as §2
[11] = tested on: Peptostreptococcus anaerobius; assay: Antimicrobial activity against Peptostreptococcus anaerobius under anaerobic conditions after 44 hrs by CLSI-M11-47 protocol based agar dilution method; in short: as §2
[12] = tested on: Peptostreptococcus stomatis; assay: Antimicrobial activity against Peptostreptococcus stomatis under anaerobic conditions after 44 hrs by CLSI-M11-47 protocol based agar dilution method; in short: as §2
[13] = tested on: Anaerococcus lactolyticus; assay: Antimicrobial activity against Anaerococcus lactolyticus under anaerobic conditions after 44 hrs by CLSI-M11-47 protocol based agar dilution method; in short: as §1
[14] = tested on: Gemella morbillorum; assay: Antimicrobial activity against Gemella morbillorum under anaerobic conditions after 44 hrs by CLSI-M11-47 protocol based agar dilution method; in short: as §2
[15] = tested on: Cutibacterium acnes; assay: Antimicrobial activity against Propionibacterium acnes under anaerobic conditions after 44 hrs by CLSI-M11-47 protocol based agar dilution method; in short: as §2
[16] = tested on: Clostridium perfringens; assay: Antimicrobial activity against Clostridium perfringens under anaerobic conditions after 44 hrs by CLSI-M11-47 protocol based agar dilution method
[17] = tested on: Enterocloster clostridioformis; assay: Antimicrobial activity against Clostridium clostridioforme under anaerobic conditions after 44 hrs by CLSI-M11-47 protocol based agar dilution method; in short: as §1
[18] = tested on: Clostridium aldenense; assay: Antimicrobial activity against Clostridium aldenense under anaerobic conditions after 44 hrs by CLSI-M11-47 protocol based agar dilution method; conditions: Enterocloster aldenensis; in short: as §1
[19] = tested on: Clostridium bolteae; assay: Antimicrobial activity against Clostridium bolteae under anaerobic conditions after 44 hrs by CLSI-M11-47 protocol based agar dilution method; conditions: Enterocloster bolteae; in short: as §1
[20] = tested on: Clostridium celerecrescens; assay: Antimicrobial activity against Clostridium celerecrescens under anaerobic conditions after 44 hrs by CLSI-M11-47 protocol based agar dilution method; conditions: Lacrimispora celerecrescens; in short: as §1
[21] = tested on: Clostridium symbiosum; assay: Antimicrobial activity against Clostridium symbiosum under anaerobic conditions after 44 hrs by CLSI-M11-47 protocol based agar dilution method; in short: as §1

CO/N=C(\C(=O)N[C@@H]1C(=O)N2C(C(=O)O)=C(CSc3nc(=O)c(O)nn3C)CS[C@H]12)c1csc(N)n1 [CEFTRIAXONE]
MIC50 [1]: 32 µg/mL (≈ 57.7 µM)
MIC90 [1]: 64 µg/mL (≈ 115 µM)
MIC50 [2]: > 64 µg/mL
MIC90 [2]: > 64 µg/mL
MIC50 [3]: > 64 µg/mL
MIC90 [3]: > 64 µg/mL
MIC50 [4]: > 64 µg/mL
MIC90 [4]: > 64 µg/mL
MIC50 [5]: > 64 µg/mL
MIC90 [5]: > 64 µg/mL
MIC50 [6]: 2 µg/mL (≈ 3.61 µM)
MIC90 [6]: 32 µg/mL (≈ 57.7 µM)
MIC50 [7]: 1 µg/mL (≈ 1.8 µM)
MIC90 [7]: 8 µg/mL (≈ 14.4 µM)
MIC50 [8]: 1 µg/mL (≈ 1.8 µM)
MIC90 [8]: 8 µg/mL (≈ 14.4 µM)
MIC50 [9]: 0.25 µg/mL (≈ 0.451 µM)
MIC90 [9]: 0.5 µg/mL (≈ 0.902 µM)
MIC50 [10]: 0.125 µg/mL (≈ 0.225 µM)
MIC90 [10]: 0.25 µg/mL (≈ 0.451 µM)
MIC50 [11]: 2 µg/mL (≈ 3.61 µM)
MIC90 [11]: 8 µg/mL (≈ 14.4 µM)
MIC50 [12]: 2 µg/mL (≈ 3.61 µM)
MIC90 [12]: 8 µg/mL (≈ 14.4 µM)
MIC50 [13]: 0.25 µg/mL (≈ 0.451 µM)
MIC90 [13]: 16 µg/mL (≈ 28.9 µM)
MIC50 [14]: 0.25 µg/mL (≈ 0.451 µM)
MIC90 [14]: 16 µg/mL (≈ 28.9 µM)
MIC50 [15]: 0.015 µg/mL (≈ 0.027 µM)
MIC90 [15]: 0.06 µg/mL (≈ 0.108 µM)
MIC50 [16]: 0.5 µg/mL (≈ 0.902 µM)
MIC90 [16]: 2 µg/mL (≈ 3.61 µM)
MIC50 [17]: 4 µg/mL (≈ 7.21 µM)
MIC90 [17]: 32 µg/mL (≈ 57.7 µM)
MIC50 [18]: 4 µg/mL (≈ 7.21 µM)
MIC90 [18]: 32 µg/mL (≈ 57.7 µM)
MIC50 [19]: 4 µg/mL (≈ 7.21 µM)
MIC90 [19]: 32 µg/mL (≈ 57.7 µM)
MIC50 [20]: 2 µg/mL (≈ 3.61 µM)
MIC90 [20]: 64 µg/mL (≈ 115 µM)
MIC50 [21]: 2 µg/mL (≈ 3.61 µM)
MIC90 [21]: 64 µg/mL (≈ 115 µM)

CCC[C@@H]1C[C@@H](C(=O)N[C@@H]([C@H]2O[C@H](SC)[C@H](O)[C@@H](O)[C@H]2O)[C@H](C)Cl)N(C)C1 [CLINDAMYCIN]
MIC50 [1]: 1 µg/mL (≈ 2.35 µM)
MIC90 [1]: 128 µg/mL (≈ 301 µM)
MIC50 [2]: 4 µg/mL (≈ 9.41 µM)
MIC90 [2]: 128 µg/mL (≈ 301 µM)
MIC50 [3]: 4 µg/mL (≈ 9.41 µM)
MIC90 [3]: > 128 µg/mL
MIC50 [4]: 4 µg/mL (≈ 9.41 µM)
MIC90 [4]: > 128 µg/mL
MIC50 [5]: 4 µg/mL (≈ 9.41 µM)
MIC90 [5]: > 128 µg/mL
MIC50 [6]: ≤ 0.03 µg/mL
MIC90 [6]: > 128 µg/mL
MIC50 [7]: ≤ 0.03 µg/mL
MIC90 [7]: 128 µg/mL (≈ 301 µM)
MIC50 [8]: 2 µg/mL (≈ 4.71 µM)
MIC90 [8]: 4 µg/mL (≈ 9.41 µM)
MIC50 [9]: 0.5 µg/mL (≈ 1.18 µM)
MIC90 [9]: 128 µg/mL (≈ 301 µM)
MIC50 [10]: 0.125 µg/mL (≈ 0.294 µM)
MIC90 [10]: > 128 µg/mL
MIC50 [11]: ≤ 0.03 µg/mL
MIC90 [11]: 0.25 µg/mL (≈ 0.588 µM)
MIC50 [12]: ≤ 0.03 µg/mL
MIC90 [12]: 0.25 µg/mL (≈ 0.588 µM)
MIC50 [13]: 0.125 µg/mL (≈ 0.294 µM)
MIC90 [13]: 64 µg/mL (≈ 151 µM)
MIC50 [14]: 0.125 µg/mL (≈ 0.294 µM)
MIC90 [14]: 64 µg/mL (≈ 151 µM)
MIC50 [15]: 0.125 µg/mL (≈ 0.294 µM)
MIC90 [15]: 0.125 µg/mL (≈ 0.294 µM)
MIC50 [16]: 0.25 µg/mL (≈ 0.588 µM)
MIC90 [16]: 1 µg/mL (≈ 2.35 µM)
MIC50 [17]: 0.5 µg/mL (≈ 1.18 µM)
MIC90 [17]: 2 µg/mL (≈ 4.71 µM)
MIC50 [18]: 0.5 µg/mL (≈ 1.18 µM)
MIC90 [18]: 2 µg/mL (≈ 4.71 µM)
MIC50 [19]: 0.5 µg/mL (≈ 1.18 µM)
MIC90 [19]: 2 µg/mL (≈ 4.71 µM)
MIC50 [20]: 2 µg/mL (≈ 4.71 µM)
MIC90 [20]: 128 µg/mL (≈ 301 µM)
MIC50 [21]: 2 µg/mL (≈ 4.71 µM)
MIC90 [21]: 128 µg/mL (≈ 301 µM)
